Published values gathered from unrelated publications.
Each line is one published result; the experiments were not run side by side. ≈ marks a conversion by molar mass, not a printed value.

CCOC(=O)c1c(NCCCCN)c2c([nH]c1=O)CCC2  EC50 (Human immunodeficiency virus 1; viral replication, inhibitor; IIIB; 72 h): > 100 µM
CC(C)(C#Cc1ccc(-c2ccc(Cl)c3c(NS(C)(=O)=O)nn(CC(F)(F)F)c23)c([C@H](CC2CC2)NC(=O)Cn2nc(C(F)(F)F)c3c2C(F)(F)[C@@H]2C[C@H]32)n1)S(C)(=O)=O  EC50 (Human immunodeficiency virus 1; viral replication, inhibitor): 0.0009 µM
NNC(=O)c1ccncc1  MIC90 (Mycobacterium marinum; microbial growth): 40 µM (≈ 5.49 µg/mL)
CC(C)(C#Cc1ccc(-c2ccc(Cl)c3c(NS(C)(=O)=O)nn(CC(F)(F)F)c23)c([C@H](Cc2cc(F)cc(F)c2)NC(=O)Cn2nc(C(F)(F)F)c3c2C(F)(F)[C@@H]2C[C@H]32)n1)S(C)(=O)=O  EC50 (Human immunodeficiency virus 1; viral replication, inhibitor): 0.00019 µM
CC(=O)ON=C1C=CC(=C(C#N)c2ccccc2)C=C1  IC50 (HDF-1; cell growth or viability, MTT; 48 h): 24.9 µg/mL
Cc1ccc(-c2nn(-c3ccccc3)cc2C=Nc2c(N)nc(S)nc2O)cc1  CC50 (CCRF-CEM; cell growth or viability; 48 h): < 20 µM
CC(C)(C#Cc1ccc(-c2ccc(Cl)c3c(NS(C)(=O)=O)nn(CC(F)(F)F)c23)c([C@H](CC2CCCC2)NC(=O)Cn2nc(C(F)(F)F)c3c2C(F)(F)[C@@H]2C[C@H]32)n1)S(C)(=O)=O  EC50 (Human immunodeficiency virus 1; viral replication, inhibitor): 7.3e-05 µM
CCOC(=O)c1c(NCCC(C)C)c2c([nH]c1=O)CCC2  EC50 (Human immunodeficiency virus 1; viral replication, inhibitor; IIIB; 72 h): 9.09 µM
O=c1[nH]ncc(NN=Cc2cn(-c3ccccc3)nc2-c2cc3ccccc3oc2=O)c1Cl  CC50 (CCRF-CEM; cell growth or viability; 48 h): 36.2 µM
CCOC(=O)c1c(N(CC)CC)c2c([nH]c1=O)CCC2  EC50 (Human immunodeficiency virus 1; viral replication, inhibitor; IIIB; 72 h): 79.3 µM
O=C(N[C@@H](CSCc1ccccc1)C(=O)NO)c1ccccc1  IC50 (HCC4006; cell growth or viability, MTT; 48 h): 68.2 µM
Cc1nc(Nc2ncc(C(=O)Nc3c(C)cccc3Cl)s2)cc(N2CC[C@H](O)C2)n1  inhibition (SU-DHL-5; cell growth or viability, ATP luminescence; 10 µM, 72 h): 98%
CCOC(=O)c1c(NCCO)c2c([nH]c1=O)CCC2  EC50 (Human immunodeficiency virus 1; viral replication, inhibitor; IIIB; 72 h): > 100 µM
